The text below walks through data of ChEMBL document CHEMBL2146403, “Synthesis and Antitumor Activity of Ellagic Acid Peracetate” (ACS Med Chem Lett, 2012).

The subject of data set [1] is B16. Nature of the data set: Antitumor activity against mouse B16 cells xenografted in C57BL/6 mouse assessed as tumor growth inhibition at 0.5 mg/kg, po administered for 1 week prior to tumor injection followed by treatment for additional 2 weeks relative to vehicle-treated control. The format is functional. Put shortly:
(§1)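 Subcutaneous B16 melanoma in C57BL/6 immunocompetent mice aged 8–12 weeks. Test agent or vehicle was given daily in drinking water at 0.5 mg/kg for one week. B16 cells were then inoculated and dosing continued for 2 more weeks. At sacrifice, tumors were excised and weighed against the vehicle group, and kidneys, livers and spleens were inspected.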

Data set [2] has as its system Mus musculus. The data set can be described thus: Toxicity in C57BL/6 mouse xenografted with B16 cells assessed as adverse effects at 0.5 mg/kg, po administered for 1 week prior to tumor injection followed by treatment for additional 2 weeks relative to vehicle-treated control. Conditions: in vivo. The format is organism-based. Set-up: dose 0.5 mg/kg, route oral. Put shortly: as §1

Data set [3] relates to Mus musculus. Nature of the data set: Immunoenhancing activity in C57BL/6 mouse assessed as increase in total immune cells in bone marrow at 0.5 mg/kg, po administered for 1 week by trypan blue exclusion method relative to vehicle-treated control. It counts as functional. Summed up:
(§2)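 Tumor-free normal mice were dosed for 1 week with test agent or vehicle. WBCs in peripheral blood and immune cells enriched from bone marrow and liver were counted by Trypan Blue exclusion and compared with the vehicle group. Columns are group means, bars SE, significance p ≤ 0.05.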

For data set [4], the system named is Mus musculus. Nature of the data set: Immunoenhancing activity in C57BL/6 mouse assessed as increase in total immune cells in liver at 0.5 mg/kg, po administered for 1 week by trypan blue exclusion method relative to vehicle-treated control. It counts as functional. Summed up: as §2
For data set [5], the system named is Mus musculus. The data set can be described thus: Immunoenhancing activity in C57BL/6 mouse assessed as increase in immune subset cells in bone marrow at 0.5 mg/kg, po administered for 1 week by flow cytometric analysis relative to vehicle-treated control. The format is functional, organism-based. Set-up: dose 0.5 mg/kg. For orientation: A flow cytometer gives signals particle by particle.

Data set [6] deals with Mus musculus. Nature of the data set: Immunoenhancing activity in C57BL/6 mouse assessed as increase in immune subset cells in liver at 0.5 mg/kg, po administered for 1 week by flow cytometric analysis relative to vehicle-treated control. It counts as functional, organism-based. Set-up: dose 0.5 mg/kg.
The subject of data set [7] is Mus musculus. The data set can be described thus: Immunomodulatory activity in C57BL/6 mouse NK cells expressing NK1.1 and CD3 assessed as cell surface CD107a expression level at 0.5 mg/kg, po administered for 1 week by YAC1 co culture-based immunostaining analysis (reference value: 41.5%). The format is functional.
Data set [8] concerns Mus musculus. Nature of the data set: Immunomodulatory activity in C57BL/6 mouse CD3-deficient NK cells expressing NK1.1 assessed as […]- and IL-18 induced IFNgamma level at 0.5 mg/kg, po administered for 1 week by flow cytometric analysis (reference value: 76.7%). It counts as functional.
Data set [9] relates to Mus musculus. The data set can be described thus: Toxicity in C57BL/6 mouse assessed as change in body weight at 0.5 mg/kg, po administered for 3 weeks relative to vehicle-treated control. The format is organism-based. Set-up: dose 0.5 mg/kg, route oral. The following applies: in vivo, 504 h. Summed up:
(§3)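 Oral acute toxicity in normal mice dosed daily with test agent or vehicle for 3 weeks. Body, spleen and liver were inspected and weighed. Values are group means with n ≥ 4 and SE bars.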

Data set [10] deals with Mus musculus. The data set can be described thus: Toxicity in C57BL/6 mouse assessed as change in liver weight at 0.5 mg/kg, po administered for 3 weeks relative to vehicle-treated control. It counts as organism-based. More on the design: dose 0.5 mg/kg, route oral. The following applies: in vivo, 504 h. Summed up:
as §3

The subject of data set [11] is Mus musculus. Nature of the data set: Toxicity in C57BL/6 mouse assessed as change in spleen weight at 0.5 mg/kg, po administered for 3 weeks relative to vehicle-treated control. The format is organism-based. More on the design: dose 0.5 mg/kg, route oral. Conditions: in vivo, 504 h. Summed up: as §3
The test system of data set [12] is B16. The data set can be described thus: Growth inhibition of mouse B16 cells at 10 uM after 24 to 96 hrs by trypan blue exclusion assay. The format is functional, cell-based.
Data set [13] relates to B16. The data set can be described thus: Induction of apoptosis in mouse B16 cells assessed as early apoptotic cells at 10 uM after 72 hrs by AnnexinV/PI staining-based flow cytometric analysis (reference value: 2.28%). The format is functional.
The subject of data set [14] is B16. The data set can be described thus: Induction of apoptosis in mouse B16 cells assessed as late apoptotic cells at 10 uM after 72 hrs by AnnexinV/PI staining-based flow cytometric analysis (reference value: 2.48%). The format is functional.
For data set [15], the system named is B16. The data set can be described thus: Induction of apoptosis in mouse B16 cells assessed as necrotic cells at 10 uM after 72 hrs by AnnexinV/PI staining-based flow cytometric analysis (reference value: 5.26%). It counts as functional.
Data set [16] deals with B16. Nature of the data set: Induction of apoptosis in mouse B16 cells assessed as viable cells at 10 uM after 72 hrs by AnnexinV/PI staining-based flow cytometric analysis (reference value: 90%). The following applies: B16, 72 h, read-out: Activity. The format is functional.
For data set [17], the system named is B16. Nature of the data set: Induction of apoptosis in mouse B16 cells assessed as decrease in Bcl2 expression at 10 uM after 72 hrs by Western blot analysis. The format is functional, cell-based.
Data set [18] deals with Mus musculus. The data set can be described thus: Immunoenhancing activity in C57BL/6 mouse assessed as increase in peripheral blood WBC level at 0.5 mg/kg, po administered for 1 week by trypan blue exclusion method relative to vehicle-treated control. The format is functional. Summed up: as §2

SMILES strings stand for the structures. Activity calls are given as the source filed them. The rule behind the calls is not given here.

In the case of `O=c1oc2c(O)c(O)cc3c(=O)oc4c(O)c(O)cc1c4c23` [ELLAGIC ACID], the “growth inhibition (GI)” value in data set [1] was “inactive”. Further, the Activity result in [2] is given as “Non-toxic”; in data set [7], 37.2%; in data set [8] it was 74.9%; in data set [9], “Non-toxic”; in [10] it was “Non-toxic”; in data set [11], “Non-toxic”. Besides, the Activity in data set [13] worked out at 4.33%; in data set [14], 6.84%; in [15], 4.95%. For the same compound, the outcome in data set [3], in data set [4], in data set [5] and in data set [6] was inactive. In [12], the “growth inhibition (GI)” value was “Active”. Moreover, the viability at 10 µM in [16] turned out to be 83.9%. In addition, the outcome in data set [17] was Active.
Take `CC(=O)Oc1cc2c(=O)oc3c(OC(C)=O)c(OC(C)=O)cc4c(=O)oc(c1OC(C)=O)c2c34` [ELLAGIC ACID TETRAACETATE]: the inhibition in vivo at 0.5 mg/kg in [1] (read-out: GI) was 70%. Also, the Activity entry was “Non-toxic” in [2]; 70% in data set [18]; 50% in data set [3]; 200% in data set [4]; 40.4% in [7]; 78.2% in [8]. The Activity result is recorded as “Non-toxic” in data set [9]; “Non-toxic” in data set [10]; “Non-toxic” in [11]; 6.99% in data set [13]; 9.78% in data set [14]; 11.8% in [15]. Also, the outcome in [5] and in data set [6] was inactive. Further, the “growth inhibition (GI)” value in data set [12] is “Active”. Besides, the viability at 10 µM in [16] was found to be 71.4%. Besides, in data set [17], the outcome was Active.
